The source of these data is ChEMBL document CHEMBL1142740, “Pyrroloquinolone PDE5 inhibitors with improved pharmaceutical profiles for clinical studies on erectile dysfunction” (J Med Chem, 2005).

By IC50 is commonly meant the concentration needed to halve the response being measured. By ED50 is commonly meant the dose at which the effect has come halfway, by size or by number of responders. Broadly, the Ki is a measure of affinity in units of concentration, obtained from inhibition or displacement. The term bioavailability denotes dose-corrected exposure relative to a reference, in per cent.

For series [1], the system named is RFL-6. As to the kind of experiment: Ratio of inhibitory constant against rod phosphodiesterase 6 and phosphodiesterase 5 in rat fetal lung fibroblast (RFL-6) cells. Type of series: cell-based.
Series [2] has as its target T1, cGMP-specific 3',5'-cyclic phosphodiesterase (Rattus norvegicus, UniProt O54735). Kind of series: Inhibitory concentration against phosphodiesterase 5 in rat fetal lung fibroblast (RFL-6) cells. Type of series: cell-based.
In series [3] the test system is RFL-6. As to the kind of experiment: Ratio of inhibitory constant against phosphodiesterase 3 and phosphodiesterase 5 in rat fetal lung fibroblast (RFL-6) cells. The format is cell-based.
Series [4] deals with RFL-6. As to the kind of experiment: Ratio of inhibitory constant against phosphodiesterase 4 and phosphodiesterase 5 in rat fetal lung fibroblast (RFL-6) cells. The format is cell-based.
Series [5] relates to RFL-6. Kind of series: Ratio of inhibitory constant against phosphodiesterase 2 and phosphodiesterase 5 in rat fetal lung fibroblast (RFL-6) cells. Type of series: cell-based.
Series [6] relates to RFL-6. Kind of series: Ratio of inhibitory constant against cone phosphodiesterase 6 and phosphodiesterase 5 in rat fetal lung fibroblast (RFL-6) cells. The format is cell-based.
The subject of series [7] is RFL-6. As to the kind of experiment: Ratio of inhibitory constant against phosphodiesterase 1 and phosphodiesterase 5 in rat fetal lung fibroblast (RFL-6) cells. The format is cell-based.
In a further series the test system is Canis familiaris. As to the kind of experiment: Effect on intracavernosal pressure after i.v. administration in electrically stimulated dogs. The format is functional. The following applies: Canis lupus familiaris, iv.
Series [8] deals with T1, cGMP-specific 3',5'-cyclic phosphodiesterase. Kind of series: Inhibition of phosphodiesterase 5 in rat fetal lung fibroblast (RFL-6) cells. Type of series: cell-based.
Series [9] in a line: (§1) Oral bioavailability in rat. The format is ADME, organism-based. The following applies: in vivo. The method, boiled down:
(§2)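 Male Sprague-Dawley rats, male beagle dogs and male rhesus monkeys, three per group. The oral arm received 30 mg/kg in 0.5% methylcellulose; the iv arm received 3.0 mg/kg in 20% HPBCD. Blood was drawn at 0, 0.5, 1, 2, 4, 6 and 24 h, and plasma drug was quantified by LC/MS. Bioavailability is reported as value and standard deviation.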

For series [10], the target named is cGMP-specific 3',5'-cyclic phosphodiesterase (Rattus norvegicus) (UniProt O54735). As to the kind of experiment: pKa value for phosphodiesterase 5 in rat fetal lung fibroblast (RFL-6) cells. Type of series: functional, cell-based.
In series [11] the test system is RFL-6. Kind of series: Ratio of binding affinity towards phosphodiesterase 4 and phosphodiesterase 5 in rat fetal lung fibroblast (RFL-6) cells. The format is cell-based.
Series [12] addresses cGMP-specific 3',5'-cyclic phosphodiesterase (Rattus norvegicus) (UniProt O54735). The conditions noted are these: RFL-6.
Series [13] in a line: Oral bioavailability in dog. The conditions noted are these: in vivo. The format is ADME, organism-based, Canis lupus familiaris. In short, it runs like this: as §2
Series [14] is described as follows: Oral bioavailability in monkey was determined. The following applies: cercopithecidae, in vivo. The format is ADME, organism-based. In short, it runs like this: as §2
Series [15] can be described thus: as §1. Type of series: ADME, organism-based. The conditions noted are these: in vivo. In short, it runs like this: as §2
This is another data set of the same source.

In the case of `Oc1c2c(nc3ccccc13)C(c1ccc3c(c1)OCO3)N(c1ccc(-n3ccnc3)cc1)C2` (stereo unspecified), the Selectivity is 20.1 in the series with RFL-6 [1]; greater than 10300 in the series with RFL-6 [3]; greater than 2500 with RFL-6 [4]; greater than 4870 in the series on RFL-6 [5]; 13.2 with RFL-6 [6]; greater than 15000 in the series with RFL-6 [7]. In [2], the half-inhibitory concentration (IC50) was found to be 1.75 nM.
In the series on Canis familiaris, `CCCc1nn(C)c2c(=O)[nH]c(-c3cc(S(=O)(=O)N4CCN(C)CC4)ccc3OCC)nc12` had an ED50 of 5.1 µg/kg.
In the case of `Oc1c2c(nc3ccccc13)C(c1ccc3c(c1)CCO3)N(c1ncc(-c3cccnc3)cn1)C2` (stereo unspecified), the Selectivity in the series on RFL-6 [1] was 127; with RFL-6 [3] it was greater than 15000; with RFL-6 [4], greater than 2500; with RFL-6 [5] it was greater than 15000; in the series on RFL-6 [6], 66.5; in the series with RFL-6 [7] it was greater than 15000. The Ki in [8] came out at 0.36 nM.
`Oc1c2c(nc3ccccc13)C(c1ccc3c(c1)CCO3)N(c1ncccn1)C2` (stereo unspecified): the Selectivity was 755 with RFL-6 [1]; greater than 15000 in the series on RFL-6 [3]; greater than 2500 in the series on RFL-6 [4]; greater than 15000 in the series on RFL-6 [5]; 310 in the series with RFL-6 [6]; greater than 15000 in the series with RFL-6 [7]. The compound also had a bioavailability in series [9] of 12%. In series [10], this compound gave a pKa of 4.4.
The compound `CN1CC(=O)N2[C@H](c3ccc4c(c3)OCO4)c3[nH]c4ccccc4c3C[C@@H]2C1=O` showed an inhibitory constant (Ki) in series [8] of 5 nM. The Selectivity with RFL-6 [3] is greater than 2000; in the series with RFL-6 [4], greater than 2000; in the series on RFL-6 [5] it was greater than 2000; in the series on RFL-6 [6], 1000; in the series on RFL-6 [7], greater than 2000.
On to `Oc1c2c(nc3ccccc13)C(c1ccc3c(c1)CCO3)N(c1ncc(Br)cn1)C2` (stereo unspecified), for which the Selectivity in the series with RFL-6 [1] was 35.7; with RFL-6 [3] it was greater than 15000; in the series on RFL-6 [4] it was greater than 2500; in the series on RFL-6 [5], greater than 15000; with RFL-6 [6], 39.2; with RFL-6 [7], greater than 15000. The same compound yielded an IC50 in [2] of 1.9 nM.
For the compound `Cn1cncc1-c1ccc(N2Cc3c(nc4ccccc4c3O)C2c2ccc3c(c2)CCO3)nc1` (stereo unspecified), the Selectivity is 2.6 in the series with RFL-6 [1]; greater than 15000 with RFL-6 [3]; greater than 15000 in the series on RFL-6 [5]; 10.3 in the series on RFL-6 [6]; greater than 2500 in the series on RFL-6 [11]; greater than 15000 in the series on RFL-6 [7]. Further, the Ki in series [8] is 0.33 nM.
Compound `Oc1c2c(nc3ccccc13)C(c1ccc3c(c1)CCO3)N(c1ccc(-c3ccccn3)nc1)C2` (stereo unspecified) came in with an inhibition constant (Ki) in series [8] of 6.43 nM. Moreover, the Selectivity with RFL-6 [3] was greater than 15000; in the series on RFL-6 [4] it was greater than 2500; in the series on RFL-6 [5], greater than 15000; with RFL-6 [7] it was greater than 15000.
As to `Oc1c2c(nc3ccccc13)C(c1ccc3occc3c1)N(c1ncc(-c3ccccn3)cn1)C2` (stereo unspecified), the Selectivity with RFL-6 [1] was 22.6; in the series with RFL-6 [3], greater than 15000; with RFL-6 [4] it was 2500; with RFL-6 [5], greater than 15000; with RFL-6 [6] it was 22.3; in the series with RFL-6 [7], 15000. The compound also gave a Ki in series [8] of 0.19 nM.
Regarding `Cc1ncc(-c2cnc(N3Cc4c(nc5ccccc5c4O)C3c3ccc4c(c3)CCO4)nc2)n1C` (stereo unspecified), the Selectivity in the series with RFL-6 [1] was 237; with RFL-6 [3], greater than 15000; with RFL-6 [4], greater than 2500; in the series with RFL-6 [5], greater than 15000; with RFL-6 [6], 219; in the series on RFL-6 [7], greater than 15000. Moreover, the Ki in series [8] was 0.24 nM. The bioavailability in series [9] came out at 0%.
Take `Cc1ncc(-c2cnc(N3Cc4c(nc5ccccc5c4O)C3c3ccc4c(c3)CCO4)nc2)n1Cc1ccccc1` (stereo unspecified): the Selectivity was 366 with RFL-6 [1]; greater than 15000 in the series on RFL-6 [3]; greater than 2500 in the series with RFL-6 [4]; greater than 15000 with RFL-6 [5]; 359 with RFL-6 [6]; greater than 15000 in the series with RFL-6 [7]. This compound returned an inhibitory constant (Ki) in [8] of 0.24 nM.
Regarding `Oc1c2c(nc3ccccc13)C(c1ccc3c(c1)CCO3)N(c1ccc(-n3ccnc3)cc1)C2` (stereo unspecified), the Selectivity with RFL-6 [1] was 499; with RFL-6 [3], greater than 15000; with RFL-6 [4] it was greater than 2500; in the series with RFL-6 [5], greater than 15000; with RFL-6 [6], 1840; with RFL-6 [7], greater than 15000. Also, the Ki in series [8] was determined as 0.51 nM.
On to `Oc1c2c(nc3ccccc13)C(c1ccc3c(c1)OCO3)N(c1ncc(-c3cccnc3)cn1)C2` (stereo unspecified), for which the Selectivity with RFL-6 [1] was 9.3; with RFL-6 [3], greater than 15000; in the series with RFL-6 [4], greater than 2500; in the series with RFL-6 [5], greater than 15000; in the series on RFL-6 [6] it was 7.6; in the series with RFL-6 [7], greater than 15000. Besides, the inhibitory constant (Ki) in series [8] is 0.29 nM.
`Oc1c2c(nc3ccccc13)C(c1ccc3c(c1)CCO3)N(c1ncc(-c3ccccn3)cn1)C2` (stereo unspecified) yielded a Pka in series [12] of 9.24. The Selectivity with RFL-6 [3], in the series with RFL-6 [5] and in the series with RFL-6 [7] was greater than 15000 throughout. For the same compound, the bioavailability in series [9] was determined as 31.3%.
As for `Oc1c2c(nc3ccccc13)C(c1ccc3c(c1)CCO3)N(c1ccc(-c3cncn3Cc3ccccc3)cn1)C2` (stereo unspecified), the Selectivity in the series with RFL-6 [1] was 57.6; in the series on RFL-6 [3], 4560; in the series on RFL-6 [4], greater than 2500; in the series with RFL-6 [5], greater than 15000; with RFL-6 [6], 68.9; in the series with RFL-6 [7], greater than 15000. Moreover, in series [8], the affinity corresponds to a Ki of 0.17 nM.
Turning to `Oc1c2c(nc3ccccc13)[C@@H](c1ccc3c(c1)CCO3)N(c1ncc(-c3ccccn3)cn1)C2`, the Selectivity with RFL-6 [1] is 99; in the series with RFL-6 [3], greater than 15000; in the series with RFL-6 [4], greater than 2500; in the series with RFL-6 [5], greater than 15000; in the series with RFL-6 [6], 67; in the series on RFL-6 [7] it was greater than 15000. Also, the Ki in series [8] was determined as 0.019 nM. Besides, the 50% effect level in the series with Canis familiaris (ED50) was put at a dose of 8.03 µg/kg.
Consider `Oc1c2c(nc3ccccc13)C(c1ccc3c(c1)CCO3)N(c1ccccn1)C2` (stereo unspecified), for which the Selectivity with RFL-6 [1] is 219; in the series on RFL-6 [3] it was greater than 15000; in the series with RFL-6 [4], greater than 2500; in the series with RFL-6 [5] it was greater than 15000; in the series on RFL-6 [6], 237; in the series on RFL-6 [7] it was greater than 15000. The same compound yielded a pka in series [10] of 5.
On to `Oc1c2c(nc3ccccc13)[C@@H](c1ccc3c(c1)CCO3)N(c1ccccn1)C2`, for which the Selectivity was 173 in the series with RFL-6 [1]; greater than 15000 in the series with RFL-6 [3]; greater than 2500 in the series on RFL-6 [4]; greater than 15000 in the series on RFL-6 [5]; 106 with RFL-6 [6]; greater than 15000 with RFL-6 [7]. The compound further returned an inhibition constant Ki in series [8] of 0.12 nM. The bioavailability worked out at 69% in [13] and 40% in [14]. The compound further came in with a 50% effective dose (ED50) in the series with Canis familiaris of 9.85 µg/kg.
The compound `CCN(CC)CCOc1ccc(-c2cnc(N3Cc4c(nc5ccccc5c4O)C3c3ccc4c(c3)CCO4)nc2)cc1` (stereo unspecified) registered a Ki in series [8] of 0.53 nM.
Turning to `COc1ccc(-c2cnc(N3Cc4c(nc5ccccc5c4O)C3c3ccc4c(c3)CCO4)nc2)cc1` (stereo unspecified), the affinity in series [8], expressed as Ki, was 0.52 nM.
`O=c1c2c([nH]c3ccccc13)C(c1ccc3c(c1)CCO3)N(c1ccccn1)C2` (stereo unspecified) displayed an inhibitory constant (Ki) in [8] of 0.65 nM. Moreover, the bioavailability in [15] and in series [9] was 38% in each case.
For `Oc1c2c(nc3ccccc13)C(c1ccc3c(c1)CCO3)N(c1ccc(-c3ccccn3)cn1)C2` (stereo unspecified), the Selectivity in the series on RFL-6 [1] is 93; in the series with RFL-6 [3] it was greater than 15000; in the series on RFL-6 [4] it was greater than 2500; in the series on RFL-6 [5], greater than 15000; in the series with RFL-6 [6] it was 69.2; in the series with RFL-6 [7], greater than 15000. This compound also gave an inhibitory constant (Ki) in [8] of 0.15 nM. Also, the bioavailability in series [9] was 39%.
Turning to `Oc1c2c(nc3ccccc13)C(c1ccc3c(c1)CCO3)N(c1ncc(-c3ccncc3)cn1)C2` (stereo unspecified), the Selectivity with RFL-6 [1] is 10.5; with RFL-6 [3], greater than 15000; with RFL-6 [4], greater than 2500; in the series with RFL-6 [5] it was greater than 15000; in the series on RFL-6 [6], 12.1; in the series with RFL-6 [7], greater than 15000. The Ki in [8] turned out to be 0.22 nM.
